In brackets after ≈: the same amount, converted by molar mass. Activity calls are given as the source filed them. Bounds are passed on as bounds.

Experiment [1] concerns Escherichia coli. Put plainly: Bactericidal activity against Escherichia coli ATCC 25922 after 18 hrs. It counts as functional. Conditions: ATCC 25922, 18 h. Summed up: (§1)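 Continuation of the broth-dilution MIC test. A loopful from each tube without visible growth spread on a quarter of a Mueller-Hinton agar plate and incubated 18 h. Lowest concentration giving no growth on subculture taken as the MBC.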

Experiment [2] has as its system Bacillus spizizenii. Put plainly: Antibacterial activity against Bacillus subtilis ATCC 6633 assessed as growth inhibition at 1 mg/mL after 24 hrs by agar-cup diffusion method. The note with it: ATCC 6633, 24 h, read-out: DIZ. It counts as functional. Put shortly:
(§2)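 Agar-cup diffusion: 1 mL of 6 h broth culture seeded per 100 mL molten sterile agar at 45 °C and poured into plates. 8 mm cups cut, each filled with 0.1 mL of 1 mg/mL test solution. Incubated 37 °C for 24 h, 48 h for C. albicans. DMSO control per organism. Inhibition zone diameter in mm, mean of three measurements.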

Experiment [3] relates to Bacillus spizizenii. As to the kind of experiment: Bactericidal activity against Bacillus subtilis ATCC 6633 after 18 hrs. In kind it is functional. The note with it: ATCC 6633, 18 h. Put shortly: as §1
In experiment [4] the test system is Aspergillus niger. Put plainly: Antifungal activity against Aspergillus niger assessed as growth inhibition at 1 mg/mL after 24 hrs by agar-cup diffusion method. It counts as functional, organism-based. Put shortly:
as §2

For experiment [5], the system named is Candida albicans. As to the kind of experiment: Antifungal activity against Candida albicans ATCC 10231 assessed as growth inhibition at 1 mg/mL after 48 hrs by agar-cup diffusion method. It counts as functional. Conditions: ATCC 10231, 48 h, read-out: DIZ. Summed up: as §2
Experiment [6] concerns Staphylococcus aureus. Put plainly: Antibacterial activity against Staphylococcus aureus ATCC 6538 assessed as growth inhibition after 48 hrs by two-fold serial dilution assay. In kind it is functional. Put shortly:
(§3)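 Twofold serial broth dilution run on compounds giving inhibition zones of 13 mm or more. Organisms pre-grown in suitable broth at 37 °C, 24 h for bacteria and 48 h for fungi. Dilution series 200, 100, 50, 25, 12.5, 6.25. Each 5 mL tube inoculated with 0.1 mL and incubated 37 °C for 48 h. Tubes scored for presence or absence of growth.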

Experiment [7] deals with Staphylococcus aureus. As to the kind of experiment: Antibacterial activity against Staphylococcus aureus ATCC 6538 assessed as growth inhibition at 1 mg/mL after 24 hrs by agar-cup diffusion method. In kind it is functional. Conditions: ATCC 6538, 24 h, read-out: DIZ. Summed up: as §2
For experiment [8], the system named is Staphylococcus aureus. As to the kind of experiment: Bactericidal activity against Staphylococcus aureus ATCC 6538 after 18 hrs. It counts as functional. The note with it: ATCC 6538, 18 h. Summed up: as §1
Experiment [9] relates to Escherichia coli. Put plainly: Antibacterial activity against Escherichia coli ATCC 25922 assessed as growth inhibition after 48 hrs by two-fold serial dilution assay. It counts as functional. Put shortly: as §3
For experiment [10], the system named is Bacillus spizizenii. As to the kind of experiment: Antibacterial activity against Bacillus subtilis ATCC 6633 assessed as growth inhibition after 48 hrs by two-fold serial dilution assay. In kind it is functional. Summed up:
as §3

In experiment [11] the test system is Pseudomonas aeruginosa. As to the kind of experiment: Antibacterial activity against Pseudomonas aeruginosa ATCC 27853 assessed as growth inhibition at 1 mg/mL after 24 hrs by agar-cup diffusion method. In kind it is functional. The note with it: ATCC 27853, 24 h, read-out: DIZ. Summed up: as §2
Experiment [12] concerns Escherichia coli. Put plainly: Antibacterial activity against Escherichia coli ATCC 25922 assessed as growth inhibition at 1 mg/mL after 24 hrs by agar-cup diffusion method. In kind it is functional. The note with it: ATCC 25922, 24 h, read-out: DIZ. Summed up:
as §2

Experiment [13] relates to Pseudomonas aeruginosa. Put plainly: Antibacterial activity against Pseudomonas aeruginosa ATCC 27853 assessed as growth inhibition after 48 hrs by two-fold serial dilution assay. In kind it is functional. Put shortly:
as §3

Experiment [14] concerns Pseudomonas aeruginosa. As to the kind of experiment: Bactericidal activity against Pseudomonas aeruginosa ATCC 27853 after 18 hrs. The note with it: ATCC 27853, 18 h. In kind it is functional. Summed up: as §1
Experiment [15] deals with Candida albicans. Put plainly: Antifungal activity against Candida albicans ATCC 10231 assessed as growth inhibition after 48 hrs by two-fold serial dilution assay. In kind it is functional. Conditions: ATCC 10231, 48 h. Put shortly: as §3

A word on the MBC: it is the smallest concentration meeting the test's criterion for killing. By MIC is commonly meant the lowest concentration found to suppress growth. With `CCOC(=O)c1sc(/N=C/c2cccs2)nc1C`, the MBC is 100 µg/mL (≈ 357 µM) in experiment [1], 200 µg/mL (≈ 713 µM) in [3] and 200 µg/mL (≈ 713 µM) in experiment [8]. The zone of inhibition at 1000 µg/mL in experiment [2], in experiment [5], in experiment [7], in experiment [11] and in experiment [12] was greater than 13 mm in each case. Further, the “growth inhibition (GI)” value in experiment [4] is “inactive”. In addition, the minimum inhibitory concentration (MIC) in [6] (ATCC 6538, 48 h) was determined as 100 µg/mL (≈ 357 µM); in experiment [9] (ATCC 25922, 48 h), 50 µg/mL (≈ 178 µM); in [10] (ATCC 6633, 48 h), 100 µg/mL (≈ 357 µM).

As to GENTAMICIN, the MIC turned out to be 12.5 µg/mL in experiment [13], 3.12 µg/mL in experiment [6], 3.12 µg/mL in experiment [9] and 12.5 µg/mL in [10].

As to `CC1(C)S[C@@H]2[C@H](NC(=O)[C@H](N)c3ccccc3)C(=O)N2[C@H]1C(=O)O.O.O.O` [AMPICILLIN TRIHYDRATE], the MIC in experiment [13] (ATCC 27853, 48 h) was found to be 12.5 µg/mL; in experiment [6] (ATCC 6538, 48 h), 6.25 µg/mL; in [9] (ATCC 25922, 48 h) it was 6.25 µg/mL; in [10] (ATCC 6633, 48 h), 12.5 µg/mL.

`CCOC(=O)c1sc(NC(=S)Nc2ccc(C)cc2)nc1C`: the MBC in [1] is 100 µg/mL (≈ 298 µM); in experiment [14], 200 µg/mL (≈ 596 µM); in [3] it was 100 µg/mL (≈ 298 µM); in [8], 50 µg/mL (≈ 149 µM). Besides, the zone of inhibition at 1000 µg/mL in [2], in experiment [5], in [7], in [11] and in [12] was greater than 13 mm each time. The MIC in [13] (ATCC 27853, 48 h) turned out to be 100 µg/mL (≈ 298 µM); in experiment [6] (ATCC 6538, 48 h), 50 µg/mL (≈ 149 µM); in [9] (ATCC 25922, 48 h), 50 µg/mL (≈ 149 µM); in [10] (ATCC 6633, 48 h), 100 µg/mL (≈ 298 µM). In addition, the “growth inhibition (GI)” value in experiment [4] was “inactive”.

Regarding `Cc1nc(NC(=S)Nc2ccccc2)sc1C(=O)NN`, the MBC in [1] was 100 µg/mL (≈ 325 µM); in experiment [3], 200 µg/mL (≈ 651 µM); in experiment [8], 100 µg/mL (≈ 325 µM). The zone of inhibition at 1000 µg/mL in experiment [2], in experiment [5], in [7], in experiment [11] and in experiment [12] was greater than 13 mm in each case. Further, the “growth inhibition (GI)” value in experiment [4] was “inactive”. The MIC was 50 µg/mL (≈ 163 µM) in experiment [6] (ATCC 6538, 48 h); 100 µg/mL (≈ 325 µM) in experiment [9] (ATCC 25922, 48 h); 100 µg/mL (≈ 325 µM) in experiment [10] (ATCC 6633, 48 h).

With `Clc1ccccc1C(c1ccccc1)(c1ccccc1)n1ccnc1` [CLOTRIMAZOLE], the MIC in experiment [15] was 6.25 µg/mL (≈ 18.1 µM).

Regarding `Cc1nc(NC(=S)NC2CCCCC2)sc1C(=O)NN`, the MBC in experiment [1] is 100 µg/mL (≈ 319 µM); in experiment [14], 200 µg/mL (≈ 638 µM); in [3] it was 100 µg/mL (≈ 319 µM); in [8], 100 µg/mL (≈ 319 µM). Besides, the zone of inhibition at 1000 µg/mL in experiment [2], in experiment [5], in [7], in experiment [11] and in experiment [12] was greater than 13 mm each time. Also, the MIC in [13] (ATCC 27853, 48 h) came out at 100 µg/mL (≈ 319 µM); in [6] (ATCC 6538, 48 h), 100 µg/mL (≈ 319 µM); in experiment [9] (ATCC 25922, 48 h) it was 50 µg/mL (≈ 160 µM); in experiment [10] (ATCC 6633, 48 h), 100 µg/mL (≈ 319 µM). For the same compound, the “growth inhibition (GI)” value in experiment [4] was “inactive”.

For the compound `CCOC(=O)c1sc(NC(=S)NC2CCCCC2)nc1C`, the minimum bactericidal concentration (MBC) in experiment [1] worked out at 100 µg/mL (≈ 305 µM); in experiment [3], 200 µg/mL (≈ 611 µM); in [8] it was 100 µg/mL (≈ 305 µM). The zone of inhibition at 1000 µg/mL in [2], in [5], in experiment [7], in [11] and in experiment [12] was greater than 13 mm each time. The “growth inhibition (GI)” value in experiment [4] was “inactive”. Moreover, the MIC worked out at 50 µg/mL (≈ 153 µM) in experiment [6] (ATCC 6538, 48 h); 50 µg/mL (≈ 153 µM) in experiment [9] (ATCC 25922, 48 h); 100 µg/mL (≈ 305 µM) in experiment [10] (ATCC 6633, 48 h).

Regarding `C[C@@H]1[C@H](O)[C@@H](C)/C=C/C=C/C=C/C=C/C=C/C=C/C=C/[C@H](O[C@@H]2O[C@H](C)[C@@H](O)[C@H](N)[C@@H]2O)C[C@@H]2O[C@](O)(C[C@@H](O)C[C@@H](O)[C@H](O)CC[C@@H](O)C[C@@H](O)CC(=O)O[C@H]1C)C[C@H](O)[C@H]2C(=O)O` [AMPHOTERICIN B], the MIC in experiment [15] was 1.56 µg/mL (≈ 1.69 µM).

Regarding `CCOC(=O)c1sc(NC=O)nc1C`, the zone of inhibition at 1000 µg/mL in experiment [2], in experiment [5], in experiment [7], in experiment [11] and in experiment [12] was greater than 13 mm each time. The MBC in experiment [3] and in experiment [8] was 200 µg/mL (≈ 934 µM) throughout. For the same compound, in experiment [4], the “growth inhibition (GI)” value was “inactive”. In addition, the MIC is 100 µg/mL (≈ 467 µM) in experiment [6] (ATCC 6538, 48 h) and 100 µg/mL (≈ 467 µM) in experiment [10] (ATCC 6633, 48 h).

Consider `CCOC(=O)c1sc(/N=C/c2ccco2)nc1C`, for which the MBC in experiment [1] is 50 µg/mL (≈ 189 µM); in experiment [3], 200 µg/mL (≈ 757 µM); in [8], 100 µg/mL (≈ 378 µM). For the same compound, the zone of inhibition at 1000 µg/mL in experiment [2], in [5], in [7], in experiment [11] and in experiment [12] was greater than 13 mm throughout. The “growth inhibition (GI)” value in [4] is “inactive”. In addition, the MIC worked out at 50 µg/mL (≈ 189 µM) in experiment [6] (ATCC 6538, 48 h); 25 µg/mL (≈ 94.6 µM) in [9] (ATCC 25922, 48 h); 100 µg/mL (≈ 378 µM) in experiment [10] (ATCC 6633, 48 h).

Source of the values: ChEMBL document CHEMBL3124924, “Bifunctional ethyl 2-amino-4-methylthiazole-5-carboxylate derivatives: synthesis and in vitro biological evaluation as antimicrobial and anticancer agents” (2014).
